Screening data deposited in PubChem BioAssay by Johns Hopkins Ion Channel Center.
Only some compounds are listed: those with a hit (about 3% of all), similar ones and a draw of the others.
TRPC4 inh: inhibitors of mouse TRPC4 channel. B-score at 10 µM. actives 0.39% (n = 300,000). AID 2247. Q9QUQ5. HEK293 TRPC4beta/mu-opioid, DAMGO-evoked Fluo4 calcium flux; active compounds read low;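 active = B-score over 3 SD under the library average, no early fluorescence shift, positive overall ratio signal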
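test system = HEK293 cells with stable TRPC4beta plus mu-opioid receptor expression | detection = Fluo4 Ca2+ flux fluorescence | read-out = integrated fluorescence ratio relative to baseline, converted to per-well B score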
TRPC6 activator: mouse TRPC6 channel activation; actives 0.13% (n = 310,000); B-score at 10 µM; AID 2550; HEK293-TRPC6 membrane potential dye fluorescence; active compounds read high; Q61143;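 active = B-score of the integrated fluorescence ratio above library mean plus 3 SD, and starting fluorescence ratio within library mean plus 5 SD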;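 note: higher score means more depolarization so channel activation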
TRPC4 act: opens the mouse TRPC4 cation channel; Q9QUQ5; HEK293 TRPC4beta/mu-opioid, Fluo4 calcium fluorescence; active compounds read high; B-score at 10 µM; actives 0.49% (n = 310,000);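 active = B-score above 5 SD of library B-scores, and initial fluorescence ratio not above library mean plus 5 SD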;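 note: positive B-score marks a calcium rise read as TRPC4 activation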
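Assay system: HEK293 cells stably co-expressing mouse TRPC4beta and mu-opioid receptor / Timing: Fluo4 dye loading 45 min at room temperature, 110 s recording / Signal: Fluo4 calcium-sensitive dye fluorescence, kinetic, 1 Hz baseline / Read-out: integrated baseline-normalised fluorescence ratio, converted to per-well B score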
TRPC6 inhibitor: blocks the mouse TRPC6 cation channel. HEK293-TRPC6, membrane potential dye, ACh-evoked depolarization; active compounds read low. actives 1.1% (n = 310,000). B-score at 10 µM;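 active = B-score under library mean minus 3 SD, initial fluorescence not abnormally high, positive integrated signal ratio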;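 note: B-score derived from integrated fluorescence ratio over the kinetic read; more negative B-score means stronger inhibition of depolarization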
Kir21 inh: blocks the mouse Kir2.1 inward-rectifier potassium channel; actives 0.85% (n = 310,000); B-score at 10 µM; P35561; HEK293-Kir2.1, FluxOR thallium flux fluorescence; active compounds read low;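 active = fluorescence ratio B-score at or below minus 3 SD of library scores, with starting-brightness B-score within 2 SD, cut at about -4.2 in these data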;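 note: channel flux triggered by added potassium and thallium sulfate stimulus; B-score of peak minus minimum fluorescence over baseline after thallium stimulus; more negative B-score means stronger Kir2.1 block with less thallium influx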
TRPC4 potent: TRPC4 (mouse) allosteric potentiation; Q9QUQ5; HEK293 TRPC4beta/mu-opioid, DAMGO EC20, Fluo-4 Ca2+ flux; active compounds read high; B-score at 10 µM; actives 0.42% (n = 310,000);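 active = B-score of calcium response area above 5 SD of library B-scores, with initial fluorescence ratio within 5 SD of library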
A number is an active result; i = inactive; nt = no result shown.

SMILES	TRPC4 inh	TRPC6 activator	TRPC4 act	TRPC6 inhibitor	Kir21 inh	TRPC4 potent
CSc1ccccc1OCc1cc(C(=O)N(C)Cc2ccncn2)no1	i	i	i	i	i	i
CCCCCCCCCn1c2c(c(=N)c3c1CCC3)CCCC2	i	i	i	i	-15	i
O=C(N/N=C/c1ccc(-n2ccnc2)cc1)c1cccs1	i	i	i	i	i	i
CCNc1ncnc2c1cnn2C	i	i	i	i	i	i
CCOC(=O)C1=NN(c2ccccc2C)C2=NC(C)=C(C(=O)OC)C(c3cccc(OC)c3)N12 (stereo unspecified)	-5	i	i	i	i	i
Cc1cccc(N2CCN(C(=O)C3(S(=O)(=O)c4ccc(Cl)cc4)CC3)CC2)c1C	i	i	i	i	i	19
O=C(Nc1ccc(F)cc1F)c1cc(-c2ccco2)on1	i	i	i	i	i	i
CCCCc1c(O)nc(SCC(=O)O)[nH]c1=O	i	i	i	i	i	i
NS(=O)(=O)c1ccc(CCNC(=O)COC(=O)CC(c2ccccc2)c2ccccc2)cc1	i	i	i	i	-5.1	i
CN(C)C(=O)c1cc(F)ccc1Sc1cc(Cl)ccc1Cl	i	i	i	i	-5.8	i
CC1CCCCN1CCCNC(=O)c1nn(C)c2c1CSc1ccccc1-2 (stereo unspecified)	-7	i	i	i	i	i
N#Cc1ccc(-c2cn3c(n2)SCC3)cc1	i	i	i	i	i	i
Nc1nc(SCC(=O)Nc2ccc(Cl)cn2)n[nH]1	i	i	i	i	i	i
COc1ccc(/C=C2\SC(=O)N(CC(=O)NCCCn3ccnc3)C2=O)cc1	i	i	i	i	i	i
CCCN1CCC(NC(=O)Nc2ccc(F)cc2F)CC1	i	i	43	i	i	i
Cc1cc(OCCCn2ccnc2)cc(C)c1Cl	i	i	104	i	i	i
COc1ccc(C(=O)N2CCN(c3c(C)cccc3C)CC2)cc1OC	i	i	i	i	i	17
CCN1CCCC1CNS(=O)(=O)c1c(C)cc(C)cc1C (stereo unspecified)	i	i	86	i	i	i
COc1ccc2[nH]c(=O)c(CN(Cc3nnnn3Cc3ccco3)C3CCCCC3)cc2c1	i	i	i	i	-4.5	i
CCN(C1CCCCC1)S(=O)(=O)c1ccc(OC)c(C)c1	i	i	i	i	-5.4	i
O=[N+]([O-])c1cccc(-c2cc(-c3cc(Br)ccc3O)[nH]n2)c1	i	i	i	i	i	i
CC(C)(C)OC(=O)NCCc1nnc(SCC(N)=O)o1	i	i	i	i	i	i
O=C(Cn1c(=O)cnc2ccccc21)N1CCN(S(=O)(=O)c2cccc([N+](=O)[O-])c2)CC1	i	i	i	i	i	i
Cc1ccc(C)c(NC(=O)CCc2nnc3ccc(N4CCCC4)nn23)c1	i	i	i	i	i	i
Cc1cc(N2CCOCC2)nc2cc(O)ccc12	i	i	i	i	i	i
SMILES	TRPC4 inh	TRPC6 activator	TRPC4 act	TRPC6 inhibitor	Kir21 inh	TRPC4 potent
CCOC(=O)c1c(C)n(C)c2ccc(OC(=O)c3ccc(N4C(=O)CCC4=O)cc3)cc12	i	i	i	i	i	i
CC1(C)C2CC[C@]3(C)C(CC=C4[C@@H]5C[C@@](C)(CO)[C@@H](O)C[C@]56C[C@@H](OC6=O)[C@]43C)[C@@]2(C)CC[C@@H]1O (stereo partly specified)	i	i	i	i	i	i
COc1cccc(N2C(=O)C3CCCN3C2c2cccs2)c1 (stereo unspecified)	i	i	43	i	i	i
CC1CC(C)CN(CCCNC(=O)c2nn(C)c3c2CS(=O)(=O)c2ccccc2-3)C1 (stereo unspecified)	i	i	98	i	i	i
CC1=C(C(=O)OC(C)C)C(c2cn(-c3ccccc3)nc2-c2cccs2)NC(=O)N1 (stereo unspecified)	i	i	i	i	i	13
COc1cccc(OC)c1-c1nn(-c2ncc(C(F)(F)F)cc2Cl)c(=O)o1	i	i	i	i	i	i
CC1CCC(C(=O)c2c(O)c3ccccc3oc2=O)CC1 (stereo unspecified)	i	i	44	i	i	i
COc1cccc(CCc2nnc(N)s2)c1	i	i	i	i	i	i
CSc1cccc(NC(=O)c2cccc3cccnc23)c1	i	i	i	i	i	i
O=S(=O)(c1ccccc1)c1nc(Nc2cccc(O)c2)sc1Cl	i	i	i	i	-5.5	i
CN1CCN(Cc2nc3c(c(=O)[nH]c(=O)n3C)n2Cc2c(F)cccc2Cl)CC1	i	i	80	i	i	20
CC(C)c1ccc(C2C3CSCC=C3C(C#N)=C(N)C2(C#N)C#N)cc1 (stereo unspecified)	i	i	i	i	i	23
CC(=O)OCCNc1cc(Sc2nc3ccccc3[nH]2)c2nonc2c1[N+](=O)[O-]	i	i	i	i	-4.5	i
O=C(Cn1sc2ccccc2c1=O)N1CCN(C(=O)c2ccco2)CC1	i	i	i	i	i	i
COc1ccc(/C=N/NC(=O)c2ccc(F)cc2)cc1CN1CCc2cc(OC)c(OC)cc2C1C (stereo unspecified)	-6	i	i	i	i	i
COc1ccc(C[C@H]2CN3C(=NC[C@@H]3C(C)C)N2CCNC(=O)CCC2CCCCC2)cc1	i	i	i	i	-6.3	i
COc1cc(CNCc2ccccn2)ccc1OCc1c(Cl)cccc1Cl	i	i	i	i	-8.79	i
COc1ccc(S(=O)(=O)N2CCCC2CNC(=O)C(=O)NCc2cccs2)cc1 (stereo unspecified)	i	i	i	i	i	i
Nc1ccc(Oc2ccccc2-c2ccccc2)cc1	i	i	i	i	i	14
CC(=O)c1cccc(CN2CCC(C(=O)Nc3ccc(-c4cccc(C)c4)cc3)CC2)c1	i	i	i	i	i	i
NS(=O)(=O)c1cc(C(=O)Nc2ccc3c(c2)CCC3)ccc1Cl	i	i	i	i	i	i
CC(C)c1ccc(NC(=O)C(c2ccccc2)N(Cc2ccco2)C(=O)CC2NC(=O)NC2=O)cc1 (stereo unspecified)	i	i	i	i	i	i
